This is a sample that favours compounds with a hit; in the whole collection about 3% have one here.
SENP7 block: SENP7 protease inhibition | inhibition, % at 5 µM | recombinant SENP7, Z-RLRGG-aminoluciferin luminescence, 40 min | AID 434973 | Q9BQF6 | actives 1.5% (n = 330,000);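 active = inhibition above about 50% at the single test dose, limit read from the data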;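 also: plate controls were DMSO with enzyme for no effect and no enzyme buffer wells for full effect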
SENP8 block-1: blocks the human protease SENP8 | purified SENP8, Z-RLRGG-aminoluciferin cleavage, luminescence | actives 1.2% (n = 330,000) | inhibition, % at 10 µM | Q96LD8; in the data active = inhibition above about 50%
Target sequence (Q96LD8 whole entry, looked up): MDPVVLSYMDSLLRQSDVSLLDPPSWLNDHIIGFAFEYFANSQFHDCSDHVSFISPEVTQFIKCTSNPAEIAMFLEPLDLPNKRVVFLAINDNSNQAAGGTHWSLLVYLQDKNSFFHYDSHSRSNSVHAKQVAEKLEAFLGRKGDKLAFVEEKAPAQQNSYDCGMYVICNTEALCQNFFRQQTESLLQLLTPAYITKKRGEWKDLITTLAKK
SENP8 block-2: inhibitors of human SENP8 protease. recombinant SENP8, Nedd8 substrate fluorescence. inhibition, % at 20 µM. actives 0.64% (n = 360,000). AID 602440; in the data active = inhibition mostly above about 40%, no sharp cut-off; inactive = mostly below about 27%
SENP6 inh: SENP6 protease inhibition; AID 2599; actives 1.8% (n = 330,000); Recombinant SENP6 catalytic domain, aminoluciferin luminescence; Q9GZR1; inhibition, % at 10 µM;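 active = inhibition above about 50% at the single tested dose, limit read from the data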;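 also: plate controls were DMSO wells with enzyme for no effect and DMSO wells lacking enzyme for full effect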
UBC13 inh: blocks human UBC13 polyubiquitin chain formation | inhibition, % at 20 µM | actives 0.47% (n = 330,000) | AID 485273 | TR-FRET; in the data active = inhibition above about 45%, passing the limit was not always enough
Target sequence (P61088 whole entry, looked up): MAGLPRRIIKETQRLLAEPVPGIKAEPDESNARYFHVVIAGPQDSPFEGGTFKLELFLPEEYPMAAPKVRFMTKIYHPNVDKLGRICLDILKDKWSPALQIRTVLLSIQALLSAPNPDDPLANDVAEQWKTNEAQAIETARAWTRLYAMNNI
Apaf-1 inh: inhibitors of human Apaf-1 apoptosome; O14727; reconstituted apoptosome caspase-3 activity, DEVD-Rh110 fluorescence; inhibition, % at 20 µM; actives 0.71% (n = 330,000); active = inhibition of at least 40% at 20 µM;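 also: plate controls were DMSO wells for no effect and DEVD-CHO caspase inhibitor wells for full effect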
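System: Apoptosome proteins | Medium: Hepes pH 7.5 with detergent and BSA | Also added: Cytochrome c trigger plus (Z-DEVD)2-Rh110 caspase-3 substrate | Incubation: 30 min compound preincubation, 50 min activation, room temperature | Detection: Rhodamine 110 fluorescence at Ex 480/Em 540 nm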
SENP8 conf: confirmation of human SENP8 protease inhibitors; shares compounds with SENP7 block; Recombinant SENP8, Z-RLRGG-aminoluciferin luminescence, 60 min; inhibition, % at 12.5 µM; actives 40% (n = 6,200); AID 488912;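 active = mean inhibition across replicates above about 50%, limit read from the data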
SENP6 conf: confirmation of human SENP6 protease inhibitors; shares compounds with SENP7 block; recombinant SENP6, Z-RLRGG-aminoluciferin luminescence; inhibition, % at 12.5 µM; actives 58% (n = 6,200)
SENP7 conf: human SENP7 inhibition, confirmed; shares compounds with SENP7 block; recombinant SENP7, Z-RLRGG-aminoluciferin luminescence, 40 min; inhibition, % at 12.5 µM; actives 69% (n = 6,200); AID 488917
Casp3 SENP sel: caspase-3 inhibition (SENP selectivity assay); inhibition, % at 12.5 µM; shares compounds with SENP7 block; AID 488918; purified caspase-3, Z-DEVD-aminoluciferin luminescence, 60 min; actives 60% (n = 6,200);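 active = mean inhibition above about 50%, limit read from the data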;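 also: plate controls were enzyme with DMSO for no effect and wells without caspase-3 for full effect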
Target sequence (P42574 28-227 limits assumed): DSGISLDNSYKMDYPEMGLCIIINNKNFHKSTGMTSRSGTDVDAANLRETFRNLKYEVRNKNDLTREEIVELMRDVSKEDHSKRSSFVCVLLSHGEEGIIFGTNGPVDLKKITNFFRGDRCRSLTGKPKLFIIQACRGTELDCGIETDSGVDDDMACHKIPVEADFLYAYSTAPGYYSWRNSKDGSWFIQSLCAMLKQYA
Luc interf: interferes with luciferase luminescence in SENP counter-screen; actives 39% (n = 6,200); shares compounds with SENP7 block; inhibition, % at 12.5 µM; Pre-incubated SENP8/Z-RLRGG-aminoluciferin, luciferase luminescence interference;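 active = mean inhibition above about 50% when retested at one dose, limit read from the data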;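 also: plate controls were DMSO wells with completed reaction for no effect and substrate without enzyme for full effect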
* hit, by the source's call; nt = no result shown.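 The calls were made as follows, unless noted: active = mean inhibition above about 50% in the one-dose retest (limit read from the data); inactive = the rest.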

SMILES	SENP7 block	SENP8 block-1	SENP8 block-2	SENP6 inh	UBC13 inh	Apaf-1 inh	SENP8 conf	SENP6 conf	SENP7 conf	Casp3 SENP sel	Luc interf
O=C(Nc1ccccc1)Nc1ccccc1Br	81*	73*	24	59*	-8	11	6	82*	96*	78*	45
CSc1nccc(N/N=C/c2ccccc2)n1	74*	53*	11	64*	6	15	43	45	81*	69*	3
Cc1ccc(-c2cc(C(=O)Nc3cccnc3)[nH]n2)c(O)c1C	95*	93*	24	98*	5	-22	96*	97*	101*	90*	96*
CN(C)c1ccc(/C=N/NC(=O)c2ccnn2C)cc1	98*	91*	-252	95*	-14	4	90*	90*	98*	95*	88*
COc1ccc(C(=O)Nc2nnc(-c3ccccc3)s2)cc1	10	-7	-118	-16	-5	-3	nt	nt	nt	nt	nt
Cc1ccc(C(=O)/C=C/Nc2cccc(O)c2)cc1	50	88*	-68	93*	-6	1	10	93*	100*	77*	78*
COc1ccc(NC(=O)c2cccnc2)cc1	7	-3	13	9	-7	-10	nt	nt	nt	nt	nt
O=C(Nc1nccs1)c1ccc2ccccc2c1	72*	69*	-1	73*	-1	6	81*	80*	93*	71*	80*
Cc1ccc(N(CC(=O)NC2CCCC2)C(=O)CNC(=O)c2cccs2)cc1C	-4	-6	12	-12	-4	4	nt	nt	nt	nt	nt
CCOC(=O)c1sc2nc(C)nc(SCC(=O)N(C)C3CCS(=O)(=O)C3)c2c1C (centres undefined)	5	-4	-48	-2	-16	11	nt	nt	nt	nt	nt
CC(=O)N1CCN(c2ccc(NC(=O)c3cccc([N+](=O)[O-])c3)cc2)CC1	1	-8	15	9	-2	-15	nt	nt	nt	nt	nt
O=c1c2c(nc3n1CCCCC3)sc1c(O)c(Br)ccc12	34	26	6	65*	6	-9	59*	59*	87*	69*	14
COc1ccc(NS(=O)(=O)c2cccc(C(=O)N3CCN(C(=O)c4ccco4)CC3)c2)cc1	0	-2	11	-13	0	-3	nt	nt	nt	nt	nt
CCCCOc1ccc(OCCNC(=O)C2CCCN2C(=O)Nc2ccccc2)cc1 (centres undefined)	-2	-13	14	-27	-5	6	nt	nt	nt	nt	nt
Cc1cc(=O)[nH]c(S/C=C/c2ccccc2)n1	90*	77*	2	64*	16	-15	89*	90*	98*	94*	89*
COc1ccc(C2NN=C(c3ccc(C)cc3)S2)cc1 (centres undefined)	nt	nt	-295	nt	nt	nt	nt	nt	nt	nt	nt
Cc1ccsc1C(=O)N/N=C/c1ccc2c(c1)OCO2	100*	96*	-63	97*	2	-5	96*	100*	103*	99*	99*
Cc1ccc(NC(=O)c2ccc3nsnc3c2)c(Cl)c1	81*	49	-10	62*	9	-4	25	13	17	22	-5
Cc1csc2c(=O)sc(NC(=O)c3ccc(F)cc3Cl)nc12	3	-15	-31	-26	9	12	nt	nt	nt	nt	nt
Cc1ccc(C(=O)Nc2ccc3c(c2)OCO3)cc1NC(=O)c1ccco1	10	-1	4	-11	5	-4	nt	nt	nt	nt	nt
N/C(=N\OC(=O)Cc1ccccc1[N+](=O)[O-])c1ccccn1	-3	2	6	0	-4	-6	nt	nt	nt	nt	nt
Cc1ccc(NC(=O)c2cc(S(=O)(=O)N3CCCC3)cn2C)cc1C	0	-7	8	-16	13	17	nt	nt	nt	nt	nt
COc1cc2c(cc1OC)CN(C(=O)C1CCCN1S(=O)(=O)c1ccc(C)cc1)CC2 (centres undefined)	3	2	-3	0	5	9	nt	nt	nt	nt	nt
Cc1ccc2oc(C(=O)NCC(c3ccco3)N(C)C)c(C)c2c1 (centres undefined)	-1	4	11	2	-1	7	nt	nt	nt	nt	nt
CC1=NN(c2ccc([N+](=O)[O-])cc2)C(=O)/C1=C\N(C)C	95*	93*	43*	97*	-20	6	96*	95*	102*	98*	96*
SMILES	SENP7 block	SENP8 block-1	SENP8 block-2	SENP6 inh	UBC13 inh	Apaf-1 inh	SENP8 conf	SENP6 conf	SENP7 conf	Casp3 SENP sel	Luc interf
O=C1/C(=C\c2ccco2)CCC/C1=C\c1ccco1	0	1	-22	-72	16	3	nt	nt	nt	nt	nt
COc1cc(N=Nc2ccc3ccccc3c2)ccc1O	95*	94*	6	97*	-23	24	94*	96*	101*	73*	94*
CCn1c2ccccc2c2nc3cc(OC)c(OC)cc3nc21	1	20	-269	35	7	11	nt	nt	nt	nt	nt
C/C(=N\NC(=O)c1cc(-c2ccc(Cl)s2)[nH]n1)c1ccncc1	1	3	11	-9	-1	6	nt	nt	nt	nt	nt
CC(=O)Oc1ccc2nc(/C=C/c3ccccc3)oc(=O)c2c1	72*	77*	-198	36	-7	0	16	22	49	62*	52*
Cc1ccccc1-c1noc(-c2ccc(Cl)cc2)n1	79*	30	9	-4	2	-5	21	26	13	49	8
COC(=O)c1sc(NC(=O)c2ccncc2)nc1C	94*	86*	9	90*	-8	-10	80*	91*	100*	97*	49
CSCC[C@H](NS(=O)(=O)c1ccc(C)cc1)C(=O)N1CCC(C(=O)N[C@@H](C)C(=O)O)CC1	0	-3	27	-8	0	-8	nt	nt	nt	nt	nt
CC1CCN(CCCNC(=O)c2ccc(N3CCCC3=O)cc2)CC1	2	-2	4	4	-4	-8	nt	nt	nt	nt	nt
O=C(Nc1ccc2c(c1)CCC2)c1cccc(OC(F)F)c1	75*	68*	16	79*	2	4	61*	68*	91*	55*	69*
CC(Nc1ccc2ccccc2c1)C(=O)N/N=C/c1ccncc1 (centres undefined)	32	48	18	56*	-8	-5	-23	-17	-6	-6	-6
CN1CCN(C2Cc3cc(F)ccc3Sc3ccc(Cl)cc32)CC1 (centres undefined)	4	13	21	-33	13	-78	nt	nt	nt	nt	nt
COc1ccc(C)cc1NC(=O)C1CCCN(S(=O)(=O)c2ccc3c(c2)CCCN3C(C)=O)C1 (centres undefined)	0	5	12	3	8	1	nt	nt	nt	nt	nt

Assay outcomes: PubChem BioAssay, Sanford-Burnham Center for Chemical Genomics
